Test results as given in PubChem BioAssay.
Results filed as inconclusive are left out.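 The calls were made as follows, unless noted: active = viability at or below 27.92% in each of two runs, the all-compound median minus 4 SD; inconclusive = no clear call, values can overlap the other calls; inactive = the rest.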

Key:
[1] = OD615 S. cerevisiae growth inhibition, permissive medium, pilot counter-assay, permissive growth control for S. cerevisiae lifespan shortening project (AID 705;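 active = growth inhibition above 25% in both replicates, a cutoff set 3 SD above the mean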); details: OD615, 24 h, at 10 µM, active compounds read high
Method in brief: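 Material: engineered DeaD yeast; compound dosing: one dose 10 µM, DMSO 0.25% final; measure: yeast growth inhibition indicated by reduced 24 h OD615; detection: OD615 turbidity read; incubation: cells pre-grown 4 h, then 24 h compound exposure, 30 °C humidified; medium: permissive synthetic complete medium with raffinose and galactose carbon sources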

[2] = Restrictive medium S. cerevisiae growth inhibition, OD615, pilot screen of yeast lifespan reduction project, restrictive growth control (AID 706;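 active = growth inhibition above a set limit, 3 SD over mean compound inhibition, in both replicates, cut at about 43% in these data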;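 also: modified DeaD lifespan yeast strain shifted to restrictive glucose medium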); details: OD615, 48 h, at 10 µM, active compounds read high
Method in brief: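 material = engineered S. cerevisiae DeaD strain | medium = glucose-based CSMM-D restrictive medium | times = 4 h pre-incubation, 48 h exposure at 30 °C | technique = OD615 absorbance reading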

[3] = viability gain of MRP-1-high H69AR cells under doxorubicin, pilot screen, MRP-1 activator project, CellTiter-Glo, duplicate (AID 807;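 active = viability increase at or above a cutoff of the median across tested compounds plus 3 SD, cut at about 8.5% in these data, passing the limit was not always enough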;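 also: compound pretreatment 18-22 h then 72 h combined with doxorubicin; 0% = doxorubicin alone and 100% = vehicle without doxorubicin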); details: H69AR viability with doxorubicin, CellTiter-Glo luminescence; at 10 µM; active compounds read high
[4] = growth suppression of beta-catenin knockout HCT116, pilot screen, human colon tumor cells (AID 823;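 active = cell viability at or below a set limit in both duplicate runs, the limit being the all-compound median minus 4 SD, cut at about 23% in these data, passing the limit was not always enough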;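 also: 0% = wells killed by 20 µM Hyamine and 100% = untreated DMSO cell wells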); details: CellTiter-Glo, 60 h, at 10 µM, active compounds read low
[5] = growth suppression of PTEN-deleted HCT116, pilot screen, cell-based, HCT116 clonal line, CellTiter-Glo (AID 824); details: 60 h, at 10 µM, active compounds read low;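 also: 0% = 20 µM Hyamine control and 100% = vehicle cell control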
[6] = inhibitors of the yeast RAM network, pilot screen, dse1pr::URA3 reporter, 5-FOA selection (AID 869;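 active = inhibition over a set limit, the all-compound mean plus 3 SD, in both replicate runs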;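 also: 0% = DMSO wells with no growth and 100% = 10 µM 1-NA-PP1 with full growth; RAM network block rescues cells from 5-FOA so hits raise OD615 growth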); details: S. cerevisiae dse1pr::URA3 5-FOA growth, OD615, 2 d; at 10 µM; active compounds read high; strain carries analog-sensitive mutant Cbk1 kinase
[7] = RAM signaling pathway blockade in yeast – S. cerevisiae, Pdr1DBD-CYC8 efflux-inhibited sensitized strain, primary screen (AID 1298;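 active = RAM network inhibition above 8.4% in each of two replicates, 3 SD over the compound average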;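 also: 0% = DMSO untreated cells without growth and 100% = 10 µM 1-NA-PP1 full growth; higher means more yeast growth rescued from 5-FOA killing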); details: S. cerevisiae cbk1-as DSE1-URA3 strain, 5-FOA growth OD615, 2 d; at 50 µM; active compounds read high

COC(=O)NCc1ccc(Cl)c(Cl)c1
inactive: growth inhibition [1] 0.76% | growth inhibition [2] -7.57% | viability increase [3] -1.07% | viability [4] 85.4% | viability [5] 88.6% | inhibition [6] 0.09% | RAM network inhibition [7] 4.44%

CC(=O)NCCc1ccc(S(=O)(=O)N2CCCC2)cc1
inactive: growth inhibition [1] -6.14% | growth inhibition [2] 1.21% | viability increase [3] 0.04% | viability [4] 96.2% | viability [5] 96% | inhibition [6] 3.39% | RAM network inhibition [7] 3.82%

CCCCN(C)CCNC(=O)Cn1ncc2c(=O)oc3ccc(C)cc3c21
inactive: growth inhibition [1] -3.19% | growth inhibition [2] 0.355% | viability increase [3] -2.9% | viability [4] 95.1% | viability [5] 94.2% | inhibition [6] 0.93% | RAM network inhibition [7] 3.72%

CCOc1ccc(N2C(=O)CC(N3CCN(C4CCc5ccccc5C4)CC3)C2=O)cc1 (stereo unspecified)
inactive: growth inhibition [1] 2.08% | growth inhibition [2] 0.34% | viability increase [3] -1.42% | viability [4] 94.6% | viability [5] 93.1% | inhibition [6] 1.93% | RAM network inhibition [7] 1.53%

O=C1Nc2ccccc2C(O)(C(=O)NC2CC2)N1c1ccc(Cl)c(Cl)c1 (stereo unspecified)
inactive: growth inhibition [1] -1.51% | growth inhibition [2] -1.06% | viability increase [3] -4.14% | viability [4] 92.5% | viability [5] 95% | inhibition [6] 1.22% | RAM network inhibition [7] 3.99%

COC(=O)c1ccc(COc2ccc3c(C)c(C)c(=O)oc3c2)o1
inactive: growth inhibition [1] -4.33% | growth inhibition [2] -4.88% | viability increase [3] -0.68% | viability [4] 101% | viability [5] 105% | inhibition [6] 1.5% | RAM network inhibition [7] 5.89%

C(=N\c1nccs1)/c1cccnc1
inactive: growth inhibition [1] -7.2% | growth inhibition [2] -11.4% | viability increase [3] -0.86% | viability [4] 108% | viability [5] 100% | inhibition [6] 0.235% | RAM network inhibition [7] 2.23%

O=C1CN(C(=O)COc2ccccc2)CCN1
inactive: growth inhibition [1] -14.3% | growth inhibition [2] -15.5% | viability increase [3] -1.4% | viability [4] 99.3% | viability [5] 96.8% | inhibition [6] 1.35% | RAM network inhibition [7] -0.43%

Cc1ccc(C(C(=O)NC2CCCCC2)N2CCCC2)cc1 (stereo unspecified)
inactive: growth inhibition [1] -4.08% | growth inhibition [2] -8.76% | viability increase [3] -3.02% | viability [4] 88.9% | viability [5] 93% | inhibition [6] 0.835% | RAM network inhibition [7] 8.97%

COc1cc(C2C(C(=O)c3ccco3)=C(O)C(=O)N2Cc2cccnc2)cc(OC)c1OC (stereo unspecified)
inactive: growth inhibition [1] 2.67% | growth inhibition [2] -4.03% | viability increase [3] -3.86% | viability [4] 102% | viability [5] 96.8% | inhibition [6] 1.64% | RAM network inhibition [7] 4.97%

COC(=O)C1=CNC=C(C(=O)OC)C1c1ccc(C(=O)OC)cc1
inactive: growth inhibition [1] 1.55% | growth inhibition [2] 6.7% | viability increase [3] -3.35% | viability [4] 93.5% | viability [5] 98.3% | inhibition [6] 0.165% | RAM network inhibition [7] 2.17%

COc1cccc(NC(=O)Cn2cc3c(n2)CCCCC3)c1
inactive: growth inhibition [1] -10% | growth inhibition [2] -7.44% | viability increase [3] 0.07% | viability [4] 98.2% | viability [5] 92% | inhibition [6] 1.66% | RAM network inhibition [7] 6.31%

CCOC(=O)C(C(=O)Nc1ccccc1)C1CCCCC1 (stereo unspecified)
inactive: growth inhibition [1] -7.22% | growth inhibition [2] 1.79% | viability increase [3] -5.02% | viability [4] 86.1% | viability [5] 86.7% | inhibition [6] -0.18% | RAM network inhibition [7] 3.67%

CCC(=O)Nc1sc2c(c1C(N)=O)CCN(C(C)=O)C2
inactive: growth inhibition [1] -12.9% | growth inhibition [2] -19.6% | viability increase [3] -0.72% | viability [4] 103% | viability [5] 105% | inhibition [6] 1.94% | RAM network inhibition [7] 3.29%

O=C(CCCOc1ccc(Cl)cc1)N1CCCCC1
inactive: growth inhibition [1] -13.2% | growth inhibition [2] -11.9% | viability increase [3] 3.35% | viability [4] 96.1% | viability [5] 96.8% | inhibition [6] 0.44% | RAM network inhibition [7] -0.78%

Cc1ccc(Oc2ccccc2)c(NC=O)c1
inactive: growth inhibition [1] -2.02% | growth inhibition [2] 11.4% | viability increase [3] -3.07% | viability [4] 96.2% | viability [5] 90.4% | inhibition [6] -0.085% | RAM network inhibition [7] 1.17%

COc1ccc(NC(=O)NCCN2CCN(c3cccc(Cl)c3)CC2)cc1
inactive: growth inhibition [1] 1.49% | growth inhibition [2] -5.71% | viability increase [3] -1.77% | viability [4] 76.9% | viability [5] 71.9% | inhibition [6] 0.88% | RAM network inhibition [7] 3.82%

c1cn2c(NC3CCCC3)c(-c3ccc(N4CCOCC4)cc3)nc2cn1
inactive: growth inhibition [1] -2.94% | growth inhibition [2] 7.59% | viability increase [3] -4.3% | viability [4] 88.8% | viability [5] 77.8% | inhibition [6] 1.78% | RAM network inhibition [7] 3.25%

Cc1cc(N2CCN(C3CCCCC3)CC2)nc2cccc(O)c12
inactive: growth inhibition [1] -7.5% | growth inhibition [2] -31.3% | viability increase [3] -4% | viability [4] 61% | viability [5] 62.8% | inhibition [6] 2.71% | RAM network inhibition [7] 4.45%

O=C(CN1CCN(Cc2ccc(F)cc2)C1=O)NCc1cccs1
inactive: growth inhibition [1] -6.23% | growth inhibition [2] -1.7% | viability increase [3] 1.33% | viability [4] 99.5% | viability [5] 94.1% | inhibition [6] 0.97% | RAM network inhibition [7] 2.12%

O=C(COC(=O)c1cnccn1)c1ccc2c(c1)CCCC2
inactive: growth inhibition [1] -11.3% | growth inhibition [2] -17.1% | viability increase [3] -1.19% | viability [4] 91.9% | viability [5] 88.6% | inhibition [6] 1.32% | RAM network inhibition [7] 1.14%

O=C(NCc1cccs1)c1ccccc1F
inactive: growth inhibition [1] -9.19% | growth inhibition [2] -7.24% | viability increase [3] -0.25% | viability [4] 94.2% | viability [5] 88.9% | inhibition [6] 0.385% | RAM network inhibition [7] 1.34%

COc1ccc(-n2nnc3c(=O)n(CC(=O)N4CCC(C)CC4)cnc32)cc1
inactive: growth inhibition [1] 8.16% | growth inhibition [2] 3.46% | viability increase [3] -0.52% | viability [4] 95.8% | viability [5] 92.3% | inhibition [6] 1.77% | RAM network inhibition [7] 2.64%
